{"source": "ChEMBL document CHEMBL2034843", "about": "“3α-Hydroxymasticadienonic acid as an antiproliferative agent that impairs mitochondrial functions” (J Nat Prod, 2012)", "key": {"Rattus norvegicus [1]": {"species": "Rattus norvegicus", "assay": "Hepatoprotective activity in rat liver assessed as increase in mitochondrial membrane potential at 100 uM by spectrophotometric analysis in presence of 50 uM Ca2+", "format": "functional", "details": "Mitochondria", "in_short": "(§1)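 Membrane potential (ΔΨ) derived from TPP+ distribution across the inner membrane, measured with a TPP+-selective electrode. Ca2+ 50 μM where indicated; cyclosporin A 1 μM where indicated.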"}, "Rattus norvegicus [2]": {"species": "Rattus norvegicus", "assay": "Induction of mitochondrial dysfunction in rat liver mitochondria assessed as increase in colloid-osmotic swelling at 10 uM by spectrophotometric analysis in presence of 50 uM Ca2+ and Ca2+ transport inhibitor ruthedium red", "format": "functional", "in_short": "(§2)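 Swelling read as the 540 nm absorbance decrease in succinate-energized rat liver mitochondria (1 mg protein/mL, 20 °C, pH 7.4 sucrose/HEPES medium) with 50 μM Ca2+. Added agents where indicated: 1 μM CsA, 5 μM bongkrekic acid, 1 mM ADP, 2 μM ruthenium red, 10 μM NEM, 1 mM DTE. At least five repeats.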"}, "Rattus norvegicus [3]": {"species": "Rattus norvegicus", "assay": "Induction of mitochondrial dysfunction in rat liver mitochondria assessed as decrease in mitochondrial redox level at 100 uM after 15 mins by absorption spectrophotometric analysis in presence of 50 uM Ca2+", "format": "functional", "design": "scale not given: the % may be the effect or the level left", "in_short": "(§3)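 Mitochondrial protein thiol oxidation assayed per Santos et al. after 15 min incubation of rat liver mitochondria (1 mg protein/mL, 20 °C, succinate/rotenone standard medium). Results as % reduced thiols, mean ± SD, four independent experiments.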"}, "Rattus norvegicus [4]": {"species": "Rattus norvegicus", "assay": "Induction of mitochondrial bioenergetics dysfunction in ADP-stimulated rat liver mitochondria assessed as decrease in oxygen consumption at 10 to 50 uM by using clark electrode", "format": "functional", "in_short": "(§4)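 Isolated rat liver mitochondria (1 mg protein/mL), 20 °C, sucrose/HEPES pH 7.4 medium with 5 mM succinate plus 1.25 μM rotenone and 1 mM phosphate. O2 uptake followed with a Clark electrode; 300 μM ADP added to start state 3. RCI = V3/V4 (state 3 over state 4 rate). Five experiments.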"}, "Rattus norvegicus [5]": {"species": "Rattus norvegicus", "assay": "Induction of mitochondrial dysfunction in rat liver mitochondria assessed as increase in mitochondrial swelling at 10 uM by spectrophotometric analysis in presence of 70 uM Ca2+", "format": "functional", "in_short": "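Absorbance change at 540 nm of rat liver mitochondrial suspensions (1 mg protein/mL, 20 °C, succinate/rotenone energized, 250 mM sucrose, 10 mM HEPES pH 7.4, 1 mM phosphate); a fall in absorbance taken as swelling. Ca2+ at 50, 70 or 90 μM as specified, or omitted. Runs repeated at least four times.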"}, "Rattus norvegicus [6]": {"species": "Rattus norvegicus", "assay": "Induction of mitochondrial dysfunction in rat liver mitochondria assessed as Ca2+ accumulation at 10 uM after 1 to 2 mins by spectrophotometric analysis", "format": "functional", "in_short": "(§5)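 Ca2+ movements in rat liver mitochondria (1 mg protein/mL, 20 °C, succinate/rotenone medium) exposed to 70 μM Ca2+; Ca2+ in mitochondrial pellets measured by atomic absorption spectroscopy, uptake expressed per mg protein.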"}, "Rattus norvegicus [7]": {"species": "Rattus norvegicus", "assay": "Induction of mitochondrial dysfunction in rat liver mitochondria assessed as increase in colloid-osmotic swelling at 10 uM by spectrophotometric analysis in presence of 50 uM Ca2+ and N-ethylmaleimide", "format": "functional", "in_short": "as §2"}, "Rattus norvegicus [8]": {"species": "Rattus norvegicus", "assay": "Induction of mitochondrial dysfunction in rat liver mitochondria assessed as decrease in mitochondrial redox level at 10 uM after 15 mins by absorption spectrophotometric analysis", "format": "functional", "design": "scale not given: the % may be the effect or the level left", "in_short": "as §3"}, "Rattus norvegicus [9]": {"species": "Rattus norvegicus", "assay": "Induction of mitochondrial dysfunction in Ca2+-stimulated rat liver mitochondria assessed as decrease in mitochondrial redox level at 10 uM after 15 mins by absorption spectrophotometric analysis in presence of ADP", "format": "functional", "in_short": "as §3"}, "Rattus norvegicus [10]": {"species": "Rattus norvegicus", "assay": "Hepatoprotective activity in rat liver assessed as inhibition of colloid-osmotic mitochondrial swelling at 100 uM by spectrophotometric analysis in presence of 90 uM Ca2+", "details": "Mitochondria"}, "HeLa": {"tested_on": "HeLa", "assay": "Cytotoxicity against human HeLa cells after 72 hrs by trypan blue assay", "format": "functional, cell-based", "in_short": "(§6)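 Cells seeded at 4 × 10^4 per well, grown 24 h, then given fresh medium with a range of concentrations and kept a further 72 h at 37 °C in 5% CO2. Viability was read by trypan blue count. IC50 is the concentration giving 50% fewer cells than control cultures, as mean ± SD of at least four experiments. HeLa were grown in F-12 with 10% heat-inactivated FCS; A-431 and HepG2 in DMEM with 10% FBS.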"}, "Rattus norvegicus [11]": {"species": "Rattus norvegicus", "assay": "Induction of mitochondrial dysfunction in rat liver mitochondria assessed as cytochrome c release at 100 uM after 15 mins by Western blot analysis in presence of Ca2+", "format": "functional", "in_short": "(§7)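 Mitochondria (1 mg protein/mL) held 15 min at 20 °C in standard succinate/rotenone medium with or without Ca2+, then centrifuged 13000g, 10 min, 4 °C. Supernatants concentrated, resolved by SDS-PAGE (15% for cyt c, 10% for AIF) and immunoblotted with mouse anti-cyt c or rabbit anti-AIF.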"}, "Rattus norvegicus [12]": {"species": "Rattus norvegicus", "assay": "Induction of mitochondrial dysfunction in rat liver mitochondria assessed as apoptosis inducing factor release at 10 uM after 15 mins by Western blot analysis", "format": "functional", "in_short": "as §7"}, "Rattus norvegicus [13]": {"species": "Rattus norvegicus", "assay": "Induction of mitochondrial bioenergetics dysfunction in rat liver mitochondria assessed as decrease in respiratory control index at 10 uM by using clark electrode", "format": "functional", "in_short": "as §4"}, "HepG2": {"tested_on": "HepG2", "assay": "Cytotoxicity against human HepG2 cells after 72 hrs by trypan blue assay", "format": "functional, cell-based", "details": "HepG2, 72 h", "in_short": "as §6"}, "Rattus norvegicus [14]": {"species": "Rattus norvegicus", "assay": "Induction of mitochondrial dysfunction in rat liver mitochondria assessed as cytochrome c release at 100 uM after 15 mins by Western blot analysis", "format": "functional", "in_short": "as §7"}, "Rattus norvegicus [15]": {"species": "Rattus norvegicus", "assay": "Induction of mitochondrial dysfunction in rat liver mitochondria assessed as decrease in membrane potential at 10 uM by spectrophotometric analysis in presence of 50 uM Ca2+", "format": "functional", "details": "TDE = time-dependent effect", "in_short": "as §1"}, "Rattus norvegicus [16]": {"species": "Rattus norvegicus", "assay": "Induction of mitochondrial dysfunction in rat liver mitochondria assessed as cytochrome c release at 10 uM after 15 mins by Western blot analysis", "format": "functional", "in_short": "as §7"}, "Rattus norvegicus [17]": {"species": "Rattus norvegicus", "assay": "Induction of mitochondrial dysfunction in rat liver mitochondria assessed as decrease in membrane potential at 5 uM by spectrophotometric analysis in presence of 50 uM Ca2+", "format": "functional", "details": "TDE = time-dependent effect", "in_short": "as §1"}, "Rattus norvegicus [18]": {"species": "Rattus norvegicus", "assay": "Induction of mitochondrial dysfunction in rat liver mitochondria assessed as apoptosis inducing factor release at 100 uM after 15 mins by Western blot analysis", "format": "functional", "in_short": "as §7"}, "Rattus norvegicus [19]": {"species": "Rattus norvegicus", "assay": "Induction of mitochondrial dysfunction in Ca2+-stimulated rat liver mitochondria assessed as decrease in mitochondrial redox level at 10 uM after 15 mins by absorption spectrophotometric analysis in presence of bongkrekic acid", "format": "functional", "in_short": "as §3"}, "Rattus norvegicus [20]": {"species": "Rattus norvegicus", "assay": "Induction of mitochondrial dysfunction in rat liver mitochondria assessed as blockage of Ca2+ release at 100 uM by spectrophotometric analysis", "format": "functional", "details": "in the assay text read “Ca2+ accumulation” for “Ca2+ release”", "in_short": "as §5"}, "Rattus norvegicus [21]": {"species": "Rattus norvegicus", "assay": "Induction of mitochondrial dysfunction in rat liver mitochondria assessed as decrease in membrane potential at 100 uM by spectrophotometric analysis in presence of 1 uM MPT inhibitor cyclosporin A", "format": "functional", "in_short": "as §1"}, "Rattus norvegicus [22]": {"species": "Rattus norvegicus", "assay": "Induction of mitochondrial dysfunction in rat liver mitochondria assessed as increase in colloid-osmotic swelling at 10 uM by spectrophotometric analysis in presence of 50 uM Ca2+ and dithiothreitol", "format": "functional", "in_short": "as §2"}, "A-431": {"tested_on": "A-431", "assay": "Cytotoxicity against human A431cells after 72 hrs by trypan blue assay", "format": "functional, cell-based", "details": "A-431, 72 h", "in_short": "as §6"}, "Rattus norvegicus [23]": {"species": "Rattus norvegicus", "assay": "Induction of mitochondrial dysfunction in rat liver mitochondria assessed as decrease in mitochondrial redox level at 100 uM after 15 mins by absorption spectrophotometric analysis", "format": "functional", "design": "scale not given: the % may be the effect or the level left", "in_short": "as §3"}}, "note": "Calls of active or inactive are those of the source. The rule behind the calls is not given here."}
{"smiles": "C/C(=C/CC[C@H](C)[C@@H]1CC[C@]2(C)C3=CC[C@H]4C(C)(C)[C@H](O)CC[C@]4(C)[C@H]3CC[C@@]12C)C(=O)O", "values": [{"measurement": "Activity", "setting": "Rattus norvegicus [1]", "result": "Active"}, {"measurement": "Activity", "setting": "Rattus norvegicus [2]", "result": "inactive"}, {"measurement": "Activity", "setting": "Rattus norvegicus [3]", "result": 25, "unit": "%"}, {"measurement": "Activity", "setting": "Rattus norvegicus [4]", "result": "Active"}, {"measurement": "Activity", "setting": "Rattus norvegicus [5]", "result": "Active"}, {"measurement": "Activity", "setting": "Rattus norvegicus [6]", "result": "inactive"}, {"measurement": "Activity", "setting": "Rattus norvegicus [7]", "result": "inactive"}, {"measurement": "Activity", "setting": "Rattus norvegicus [8]", "result": 20, "unit": "%"}, {"measurement": "Activity", "setting": "Rattus norvegicus [9]", "result": "Active"}, {"measurement": "inhibition", "setting": "Rattus norvegicus [10]", "result": "Active"}, {"measurement": "IC50", "setting": "HeLa", "result": 28.9, "unit": "µM"}, {"measurement": "Activity", "setting": "Rattus norvegicus [11]", "result": "inactive"}, {"measurement": "Activity", "setting": "Rattus norvegicus [12]", "result": "inactive"}, {"measurement": "Activity", "setting": "Rattus norvegicus [13]", "result": "Active"}, {"measurement": "IC50", "setting": "HepG2", "result": 20.1, "unit": "µM"}, {"measurement": "Activity", "setting": "Rattus norvegicus [14]", "result": "inactive"}, {"measurement": "Activity", "setting": "Rattus norvegicus [15]", "result": "tde"}, {"measurement": "Activity", "setting": "Rattus norvegicus [16]", "result": "inactive"}, {"measurement": "Activity", "setting": "Rattus norvegicus [17]", "result": "tde"}, {"measurement": "Activity", "setting": "Rattus norvegicus [18]", "result": "inactive"}, {"measurement": "Activity", "setting": "Rattus norvegicus [19]", "result": "Active"}, {"measurement": "Activity", "setting": "Rattus norvegicus [20]", "result": "Active"}, {"measurement": "Activity", "setting": "Rattus norvegicus [21]", "result": "Active"}, {"measurement": "Activity", "setting": "Rattus norvegicus [22]", "result": "inactive"}, {"measurement": "IC50", "setting": "A-431", "result": 40, "unit": "µM"}, {"measurement": "Activity", "setting": "Rattus norvegicus [23]", "result": 25, "unit": "%"}]}
